Results reported in ChEMBL document CHEMBL4321879, “Novel Class of Colony-Stimulating Factor 1 Receptor Kinase Inhibitors Based on an o-Aminopyridyl Alkynyl Scaffold as Potential Treatment for Inflammatory Disorders” (J Med Chem, 2020).

Key:
[1] = molecular target: Tyrosine-protein kinase ITK/TSK (Homo sapiens) (UniProt Q08881); assay: Inhibition of recombinant human N-terminal His6-tagged ITK (352 to 617 residues) expressed in baculovirus infected Sf21 insect cells at 1000 nM using poly (Glu, Tyr)4:1 as substrate measured after 1 hr by ELISA relative to control
In short: (§1)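 ELISA kinase assay: recombinant kinase added to wells precoated with poly(Glu,Tyr)4:1 and incubated with compound in reaction buffer containing 5 μM ATP, 37 °C for 1 h; wells then washed before antibody detection.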

[2] = molecular target: T1, Fibroblast growth factor receptor 2 (Homo sapiens, UniProt P21802); assay: Inhibition of recombinant human N-terminal His6-tagged FGFR2 (456 to 770 residues) expressed in baculovirus infected Sf21 insect cells at 1000 nM using poly (Glu, Tyr)4:1 as substrate measured after 1 hr by ELISA relative to control
In short: (§2)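 Recombinant kinase was incubated with compound in reaction buffer containing 5 μM ATP, in wells precoated with poly(Glu,Tyr) 4:1, for 1 h at 37 °C. Phosphorylation was detected by ELISA.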

[3] = molecular target: Tyrosine-protein kinase ITK/TSK (Homo sapiens) (UniProt Q08881); assay: Inhibition of recombinant human N-terminal His6-tagged ITK (352 to 617 residues) expressed in baculovirus infected Sf21 insect cells at 100 nM using poly (Glu, Tyr)4:1 as substrate measured after 1 hr by ELISA relative to control; in short: as §1
[4] = molecular target: Proto-oncogene tyrosine-protein kinase receptor Ret (Homo sapiens) (UniProt P07949); assay: Inhibition of recombinant human N-terminal GST-tagged RET (658 to end residues) expressed in baculovirus infected Sf21 insect cells at 10 nM using poly (Glu, Tyr)4:1 as substrate measured after 1 hr by ELISA relative to control; in short: as §2
[5] = molecular target: FLT3 (Homo sapiens, UniProt P36888); assay: Inhibition of recombinant human N-terminal GST-tagged FLT3 (564 to end residues) expressed in Sf21 insect cells at 100 nM using poly (Glu, Tyr)4:1 as substrate measured after 1 hr by ELISA relative to control; details: probe poly (Glu, Tyr)4:1; in short: as §2
[6] = Tmax in Sprague-Dawley rat at 5 mg/kg, po administered via gavage by LC-MS/MS analysis; format: ADME, organism-based; details: in vivo
In short: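 Male SD rats (200 ± 20 g), fasted 12 h, n = 3; oral gavage 5 mg/kg in DMSO/HPMC (5/95). Femoral vein blood at 15–1440 min; plasma precipitated with methanol plus internal standard, LC–MS/MS; noncompartmental analysis, Tmax observed directly, MRT = AUMC/AUC.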

[7] = molecular target: Vascular endothelial growth factor receptor 2 (Homo sapiens) (UniProt P35968); assay: Inhibition of recombinant human VEGFR2 (D1-7) expressed in Spodoptera frugiperda insect cells at 100 nM using poly (Glu, Tyr)4:1 as substrate measured after 1 hr by ELISA relative to control; in short: as §1
[8] = molecular target: Proto-oncogene tyrosine-protein kinase receptor Ret (Homo sapiens) (UniProt P07949); assay: Inhibition of recombinant human N-terminal GST-tagged RET (658 to end residues) expressed in baculovirus infected Sf21 insect cells at 100 nM using poly (Glu, Tyr)4:1 as substrate measured after 1 hr by ELISA relative to control; in short: as §2
[9] = test system: RAW264.7; assay: Antiinflammatory activity in mouse RAW264.7 cells assessed as reduction in LPS-induced IL6 release measured after 24 hrs by ELISA; format: functional, cell-based; details: RAW264.7, 24 h
In short: (§3)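 RAW264.7 cells in DMEM with 10% FBS and 0.125% DMSO were incubated with compound, then primed with LPS 1 μg/mL for 24 h. Supernatant TNF-α and IL-6 measured by mouse ELISA. IC50 from log(inhibitor) versus normalized response nonlinear fit.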

[10] = Cmax in Sprague-Dawley rat at 5 mg/kg, po administered via gavage by LC-MS/MS analysis; format: ADME, organism-based; set-up: dose 5 mg/kg, route oral; details: in vivo
In short: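 Male SD rats (200 ± 20 g) were fasted 12 h with free access to water, n = 3 per group. One group received 2 mg/kg iv in DMSO/EtOH/PEG300/saline (5/5/40/50). The other received 5 mg/kg by oral gavage in DMSO/HPMC (5/95). Femoral-vein plasma was taken at 15–1440 min, methanol-precipitated with internal standard, and measured by LC–MS/MS. Noncompartmental analysis; AUC by trapezoidal method.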

[11] = molecular target: Vascular endothelial growth factor receptor 1 (Homo sapiens) (UniProt P17948); assay: Inhibition of recombinant human VEGFR1 expressed in Spodoptera frugiperda insect cells at 100 nM using poly (Glu, Tyr)4:1 as substrate measured after 1 hr by ELISA relative to control; in short: as §1
[12] = molecular target: Proto-oncogene tyrosine-protein kinase receptor Ret (Homo sapiens) (UniProt P07949); assay: Inhibition of recombinant human N-terminal GST-tagged RET (658 to end residues) expressed in baculovirus infected Sf21 insect cells at 1000 nM using poly (Glu, Tyr)4:1 as substrate measured after 1 hr by ELISA relative to control; in short: as §2
[13] = test system: RAW264.7; assay: Antiinflammatory activity in mouse RAW264.7 cells assessed as reduction in LPS-induced TNFalpha release measured after 24 hrs by ELISA; format: functional, cell-based; details: RAW264.7, 24 h; in short: as §3
[14] = molecular target: Vascular endothelial growth factor receptor 1 (Homo sapiens) (UniProt P17948); assay: Inhibition of recombinant human VEGFR1 expressed in Spodoptera frugiperda insect cells at 10 nM using poly (Glu, Tyr)4:1 as substrate measured after 1 hr by ELISA relative to control; in short: as §1
[15] = molecular target: T1, Fibroblast growth factor receptor 2; assay: Inhibition of recombinant human N-terminal His6-tagged FGFR2 (456 to 770 residues) expressed in baculovirus infected Sf21 insect cells using poly (Glu, Tyr)4:1 as substrate measured after 1 hr by ELISA; in short: as §2
[16] = molecular target: Ephrin type-A receptor 2 (Homo sapiens) (UniProt P29317); assay: Inhibition of recombinant human N-terminal His6-tagged EphA2 (596 to 900 residues) expressed in baculovirus infected Sf21 insect cells at 1000 nM using poly (Glu, Tyr)4:1 as substrate measured after 1 hr by ELISA relative to control; in short: as §2
[17] = molecular target: Vascular endothelial growth factor receptor 3 (Homo sapiens) (UniProt P35916); assay: Inhibition of recombinant VEGFR3 (unknown origin) at 100 nM using poly (Glu, Tyr)4:1 as substrate measured after 1 hr by ELISA relative to control; in short: as §2
[18] = molecular target: Receptor tyrosine-protein kinase erbB-4 (Homo sapiens) (UniProt Q15303); assay: Inhibition of recombinant human N-terminal His6-tagged Erbb4 (706 to 991 residues) expressed in baculovirus infected Sf21 insect cells at 1000 nM using poly (Glu, Tyr)4:1 as substrate measured after 1 hr by ELISA relative to control; in short: as §2
[19] = molecular target: Epidermal growth factor receptor (Homo sapiens) (UniProt P00533); assay: Inhibition of recombinant human N-terminal GST-tagged EGFR (696 to end residues) expressed in baculovirus infected Sf21 insect cells at 1000 nM using poly (Glu, Tyr)4:1 as substrate measured after 1 hr by ELISA relative to control; in short: as §2
[20] = molecular target: Tyrosine-protein kinase BTK (Homo sapiens) (UniProt Q06187); assay: Inhibition of recombinant human full-length N-terminal His6-tagged BTK expressed in baculovirus infected Sf21 insect cells at 100 nM using poly (Glu, Tyr)4:1 as substrate measured after 1 hr by ELISA relative to control; in short: as §1
Sequence of Tyrosine-protein kinase BTK (Homo sapiens) (Q06187 whole entry): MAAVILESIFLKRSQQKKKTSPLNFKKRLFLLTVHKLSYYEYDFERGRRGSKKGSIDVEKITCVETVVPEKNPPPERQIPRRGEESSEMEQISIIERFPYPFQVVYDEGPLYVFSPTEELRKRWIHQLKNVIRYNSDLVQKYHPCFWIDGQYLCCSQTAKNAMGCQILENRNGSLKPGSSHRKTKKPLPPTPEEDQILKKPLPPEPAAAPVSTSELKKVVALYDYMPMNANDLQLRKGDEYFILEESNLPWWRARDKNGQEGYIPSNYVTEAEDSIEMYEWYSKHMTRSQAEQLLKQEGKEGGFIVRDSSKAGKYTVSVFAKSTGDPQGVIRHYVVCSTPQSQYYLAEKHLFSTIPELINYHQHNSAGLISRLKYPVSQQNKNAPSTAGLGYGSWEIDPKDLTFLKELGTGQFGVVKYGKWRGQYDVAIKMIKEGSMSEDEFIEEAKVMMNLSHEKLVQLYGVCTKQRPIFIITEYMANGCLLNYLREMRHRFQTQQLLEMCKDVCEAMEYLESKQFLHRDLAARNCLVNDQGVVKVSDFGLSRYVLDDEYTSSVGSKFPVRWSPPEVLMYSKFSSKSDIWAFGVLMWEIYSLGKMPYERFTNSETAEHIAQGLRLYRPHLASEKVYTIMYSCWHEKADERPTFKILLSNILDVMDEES

Sequence of Proto-oncogene tyrosine-protein kinase receptor Ret (Homo sapiens) (P07949 whole entry): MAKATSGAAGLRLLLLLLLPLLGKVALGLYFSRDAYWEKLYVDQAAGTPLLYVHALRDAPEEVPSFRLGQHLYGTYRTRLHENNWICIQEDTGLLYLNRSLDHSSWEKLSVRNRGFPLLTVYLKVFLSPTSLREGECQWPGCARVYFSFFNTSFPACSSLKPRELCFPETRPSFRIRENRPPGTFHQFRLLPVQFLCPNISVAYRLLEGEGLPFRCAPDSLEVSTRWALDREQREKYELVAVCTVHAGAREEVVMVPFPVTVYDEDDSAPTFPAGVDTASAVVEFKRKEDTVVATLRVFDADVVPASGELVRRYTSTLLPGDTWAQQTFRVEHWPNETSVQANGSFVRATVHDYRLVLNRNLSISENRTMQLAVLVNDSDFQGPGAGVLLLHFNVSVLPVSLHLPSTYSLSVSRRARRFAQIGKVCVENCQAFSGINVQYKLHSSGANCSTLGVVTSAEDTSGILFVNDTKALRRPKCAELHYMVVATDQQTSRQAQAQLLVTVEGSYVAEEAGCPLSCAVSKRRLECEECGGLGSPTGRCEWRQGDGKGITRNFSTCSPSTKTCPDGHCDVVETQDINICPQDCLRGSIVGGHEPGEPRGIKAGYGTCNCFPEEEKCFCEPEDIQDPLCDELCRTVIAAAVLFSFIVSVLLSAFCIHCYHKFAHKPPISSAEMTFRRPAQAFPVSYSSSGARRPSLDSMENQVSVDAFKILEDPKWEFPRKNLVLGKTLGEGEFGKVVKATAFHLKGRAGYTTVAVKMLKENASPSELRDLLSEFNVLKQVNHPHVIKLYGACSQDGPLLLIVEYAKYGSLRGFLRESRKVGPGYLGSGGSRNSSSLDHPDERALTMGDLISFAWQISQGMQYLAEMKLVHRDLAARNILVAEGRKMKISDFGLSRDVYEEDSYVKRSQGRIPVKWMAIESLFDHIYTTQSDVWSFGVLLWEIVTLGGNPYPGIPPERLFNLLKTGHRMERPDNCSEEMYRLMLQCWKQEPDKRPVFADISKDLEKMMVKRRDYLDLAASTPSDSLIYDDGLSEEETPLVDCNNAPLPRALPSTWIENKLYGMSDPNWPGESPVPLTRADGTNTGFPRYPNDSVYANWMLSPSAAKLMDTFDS
Sequence of Vascular endothelial growth factor receptor 1 (Homo sapiens) (P17948 whole entry, the tested form may be a part): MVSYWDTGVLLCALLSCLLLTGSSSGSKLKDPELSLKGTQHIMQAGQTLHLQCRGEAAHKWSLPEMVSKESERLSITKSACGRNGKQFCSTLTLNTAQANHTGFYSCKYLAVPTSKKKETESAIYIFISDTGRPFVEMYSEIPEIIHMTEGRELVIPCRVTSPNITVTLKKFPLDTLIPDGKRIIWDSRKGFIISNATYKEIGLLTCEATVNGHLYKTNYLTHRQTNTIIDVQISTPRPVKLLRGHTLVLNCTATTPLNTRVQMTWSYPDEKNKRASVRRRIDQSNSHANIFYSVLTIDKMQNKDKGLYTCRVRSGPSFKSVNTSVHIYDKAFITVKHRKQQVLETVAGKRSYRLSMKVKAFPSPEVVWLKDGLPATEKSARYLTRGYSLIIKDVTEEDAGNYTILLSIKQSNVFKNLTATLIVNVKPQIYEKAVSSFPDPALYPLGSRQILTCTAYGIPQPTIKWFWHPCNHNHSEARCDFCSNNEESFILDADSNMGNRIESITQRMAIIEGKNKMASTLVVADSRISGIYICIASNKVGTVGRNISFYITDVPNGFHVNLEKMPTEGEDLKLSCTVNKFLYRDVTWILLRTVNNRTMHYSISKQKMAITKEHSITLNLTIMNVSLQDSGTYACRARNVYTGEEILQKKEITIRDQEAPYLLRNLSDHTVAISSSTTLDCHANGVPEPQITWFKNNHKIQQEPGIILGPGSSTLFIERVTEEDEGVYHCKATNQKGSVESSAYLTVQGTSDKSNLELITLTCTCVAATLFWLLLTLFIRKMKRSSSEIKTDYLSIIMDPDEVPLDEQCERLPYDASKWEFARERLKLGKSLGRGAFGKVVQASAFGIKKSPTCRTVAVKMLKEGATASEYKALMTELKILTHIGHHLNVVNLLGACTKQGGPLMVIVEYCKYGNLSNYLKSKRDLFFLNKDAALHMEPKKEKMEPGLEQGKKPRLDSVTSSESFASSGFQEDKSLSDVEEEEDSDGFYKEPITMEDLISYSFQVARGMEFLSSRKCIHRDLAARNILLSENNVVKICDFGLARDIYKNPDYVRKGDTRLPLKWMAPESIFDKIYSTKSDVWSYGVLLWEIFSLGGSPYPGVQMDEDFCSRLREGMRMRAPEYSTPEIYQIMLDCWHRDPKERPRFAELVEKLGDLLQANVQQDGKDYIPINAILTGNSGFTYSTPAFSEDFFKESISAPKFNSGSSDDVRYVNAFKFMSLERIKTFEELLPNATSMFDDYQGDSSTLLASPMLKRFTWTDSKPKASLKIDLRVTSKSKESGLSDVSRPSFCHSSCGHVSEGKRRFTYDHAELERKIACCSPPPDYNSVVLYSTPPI
Sequence of Tyrosine-protein kinase ITK/TSK (Homo sapiens) (Q08881 whole entry, the tested form may be a part): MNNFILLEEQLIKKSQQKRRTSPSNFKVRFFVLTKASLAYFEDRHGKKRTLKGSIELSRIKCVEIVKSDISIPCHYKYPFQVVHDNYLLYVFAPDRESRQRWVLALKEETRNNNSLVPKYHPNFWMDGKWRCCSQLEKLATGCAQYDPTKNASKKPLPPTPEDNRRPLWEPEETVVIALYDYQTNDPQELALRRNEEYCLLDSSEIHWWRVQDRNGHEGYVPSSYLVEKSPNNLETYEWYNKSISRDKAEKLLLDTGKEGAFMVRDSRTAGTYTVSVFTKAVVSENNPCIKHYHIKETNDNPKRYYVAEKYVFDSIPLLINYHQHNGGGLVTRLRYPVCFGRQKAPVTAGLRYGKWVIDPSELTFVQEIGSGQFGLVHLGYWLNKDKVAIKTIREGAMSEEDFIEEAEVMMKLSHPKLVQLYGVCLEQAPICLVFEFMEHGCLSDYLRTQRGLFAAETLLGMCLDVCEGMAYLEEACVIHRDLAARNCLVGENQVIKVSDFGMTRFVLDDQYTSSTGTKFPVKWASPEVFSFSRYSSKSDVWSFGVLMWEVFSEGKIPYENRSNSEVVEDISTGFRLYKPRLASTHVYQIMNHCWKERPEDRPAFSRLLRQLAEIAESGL
Sequence of Vascular endothelial growth factor receptor 3 (Homo sapiens) (P35916 whole entry, the tested form may be a part): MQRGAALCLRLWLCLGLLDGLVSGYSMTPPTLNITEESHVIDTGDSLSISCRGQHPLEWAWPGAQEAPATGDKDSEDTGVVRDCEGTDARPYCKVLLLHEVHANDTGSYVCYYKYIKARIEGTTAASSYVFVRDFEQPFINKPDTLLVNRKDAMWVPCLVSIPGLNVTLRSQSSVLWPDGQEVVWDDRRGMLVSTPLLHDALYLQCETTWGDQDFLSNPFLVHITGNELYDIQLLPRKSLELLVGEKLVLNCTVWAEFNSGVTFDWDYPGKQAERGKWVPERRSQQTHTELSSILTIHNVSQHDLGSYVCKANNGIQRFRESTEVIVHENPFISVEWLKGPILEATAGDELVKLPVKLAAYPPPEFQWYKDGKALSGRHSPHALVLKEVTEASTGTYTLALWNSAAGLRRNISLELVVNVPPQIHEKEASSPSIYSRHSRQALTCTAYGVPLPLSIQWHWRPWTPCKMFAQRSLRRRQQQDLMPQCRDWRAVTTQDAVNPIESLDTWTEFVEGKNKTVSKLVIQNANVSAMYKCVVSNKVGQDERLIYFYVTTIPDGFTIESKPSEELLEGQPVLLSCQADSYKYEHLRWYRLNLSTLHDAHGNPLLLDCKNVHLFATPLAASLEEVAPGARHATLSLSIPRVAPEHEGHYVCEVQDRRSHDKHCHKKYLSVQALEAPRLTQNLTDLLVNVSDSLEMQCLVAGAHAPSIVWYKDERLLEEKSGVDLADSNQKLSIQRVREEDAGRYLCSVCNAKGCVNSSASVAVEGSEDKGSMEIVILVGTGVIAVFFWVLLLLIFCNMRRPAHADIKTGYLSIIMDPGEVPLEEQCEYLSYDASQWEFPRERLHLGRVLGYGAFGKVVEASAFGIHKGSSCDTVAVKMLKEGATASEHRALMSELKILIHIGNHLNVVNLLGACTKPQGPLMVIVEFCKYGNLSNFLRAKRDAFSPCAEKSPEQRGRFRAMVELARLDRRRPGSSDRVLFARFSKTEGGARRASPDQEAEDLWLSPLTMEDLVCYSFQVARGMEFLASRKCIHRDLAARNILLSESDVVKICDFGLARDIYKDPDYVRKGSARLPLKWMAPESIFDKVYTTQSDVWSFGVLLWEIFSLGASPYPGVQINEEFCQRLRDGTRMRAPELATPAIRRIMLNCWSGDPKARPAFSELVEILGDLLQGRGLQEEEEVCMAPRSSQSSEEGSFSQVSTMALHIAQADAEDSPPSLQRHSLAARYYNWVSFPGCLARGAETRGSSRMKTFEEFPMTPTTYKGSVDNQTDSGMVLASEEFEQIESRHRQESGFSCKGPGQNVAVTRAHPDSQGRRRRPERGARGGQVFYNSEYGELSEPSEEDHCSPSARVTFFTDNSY

inhibition [1]: 7.4%
inhibition [2]: 20.7%
inhibition [3]: 4.2%
inhibition [4]: 42.7%
inhibition at 1 h, 0.1 µM [5]: 0%
Tmax [6]: 4 h
inhibition [7]: 83.6%
inhibition [8]: 77.6%
IC50 [9]: 130 nM
Cmax [10]: 166 ng/mL
inhibition [11]: 78.5%
inhibition [12]: 96.6%
IC50 [13]: 110 nM
inhibition [14]: 36.2%
IC50 [15]: > 1000 nM
inhibition [16]: 92.3%
inhibition [17]: 69.4%
inhibition [18]: 1.6%
inhibition [19]: 0%
inhibition [20]: 0%
SMILES: Cc1ccc(C(=O)Nc2ccc(Cl)cc2)cc1C#Cc1cc(-c2cnn(C)c2)cnc1N
